These results are taken from ChEMBL document CHEMBL4382206, “Inhibition of adherence of the yeast Candida albicans to buccal epithelial cells by synthetic aromatic glycoconjugates” (Eur J Med Chem, 2018).

Series [1] relates to Candida albicans. As to the kind of experiment: Antimicrobial activity against Candida albicans assessed as inhibition of fungal adherence to BEC by measuring change in adhesion at 10 mg/ml treated with fungus for 90 mins followed by compound washout and cell line addition by crystal violet staining based microscopic analysis relative to control. On the set-up: scale not given: the % may be the effect or the level left. Format: functional. Summed up:
(§1)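 Stationary-phase C. albicans, grown overnight in YEPD at 30°C and 200 rpm, was washed and suspended in PBS at 1 x 10^8/mL. Yeast was preincubated 90 min with compound, washed twice, and mixed 50:1 with donor buccal cells (5 x 10^5/ml) at 30°C, 200 rpm, for 90 min. Samples were filtered through 30 µm pores, stained with crystal violet, and yeast counted on 200 BECs; n=3, mean ± SEM.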

Series [2] deals with Candida albicans. The series can be described thus: Growth inhibition of Candida albicans at 0.02 to 10 mg/ml. Type of series: organism-based.
Series [3] has as its system Candida albicans. The series can be described thus: Antimicrobial activity against Candida albicans assessed as inhibition of fungal adherence to BEC at 0.1 mg/ml treated with fungus for 90 mins followed by compound washout and cell line addition by crystal violet staining based microscopic analysis. Format: functional, organism-based. An outline of the steps:
as §1

Series [4] concerns Candida albicans. The series can be described thus: Antimicrobial activity against Candida albicans assessed as inhibition of fungal adherence to BEC by measuring adhesion at 0.1 mg/ml after 90 mins by crystal violet staining based microscopic analysis relative to control. Format: functional. Particulars: 1.5 h. Summed up: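 Competition format: yeast (1 x 10^8/mL PBS) and exfoliated human buccal cells (50:1 ratio) were co-incubated with compound for 90 min at 30°C, 200 rpm. BECs were trapped on a 30 µm polycarbonate membrane, washed twice with PBS, heat-fixed and crystal violet-stained. Adherent yeast were counted microscopically on 200 random BECs; three independent occasions, mean ± SEM.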

The test system of series [5] is Candida albicans. As to the kind of experiment: Antimicrobial activity against Candida albicans assessed as inhibition of fungal adherence to BEC at 0.1 mg/ml incubated with fungal/BEC mixture for 90 mins by crystal violet staining based microscopic analysis relative to untreated control. Particulars: 1.5 h. Type of series: functional.
Series [6] concerns Candida albicans. As to the kind of experiment: Antimicrobial activity against Candida albicans assessed as inhibition of fungal adherence to BEC at 0.1 mg/ml incubated with fungal/BEC mixture for 90 mins by crystal violet staining based microscopic analysis relative to PBS treated control. Type of series: functional. Particulars: 1.5 h.
A short description of series [7]: Drug uptake in Candida albicans cell membrane by confocal microscopic analysis. Type of series: ADME, cell-based. An outline of the steps: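 For confocal imaging, C. albicans cells were co-incubated with the fluorescein-labelled galactoside, with untreated cells and FITC-treated cells as controls. Excitation was at 488 nm and emission was collected at 500–600 nm.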

Structures are written as SMILES. The source made the active and inactive calls. No cut-off for these calls is given here.

Consider `CCC(=O)Nc1cc(C(=O)NCc2cn([C@H]3O[C@H](CO)[C@@H](O)[C@H](O)[C@H]3NC(C)=O)nn2)cc(C(=O)NCc2cn([C@H]3O[C@H](CO)[C@@H](O)[C@H](O)[C@H]3NC(C)=O)nn2)c1`, for which, in series [1], the Activity is listed as -45%. On the same count and under the same terms, the same measure for `CCC(=O)Nc1cccc(C(=O)NCc2cn([C@@H]3O[C@H](CO)[C@H](O)[C@H](O)[C@H]3O)nn2)c1`: -14.5%. With `CCC(=O)Nc1cc(C(=O)NCc2cn(CCO[C@@H]3O[C@H](CO)[C@H](O)[C@H](O)[C@H]3O)nn2)cc(C(=O)NCc2cn(CCO[C@@H]3O[C@H](CO)[C@H](O)[C@H](O)[C@H]3O)nn2)c1`, in series [1], the Activity is given as -35%. In addition, the “growth inhibition (GI)” value in series [2] was “Non-Toxic”. Regarding `CCC(=O)Nc1cccc(C(=O)NCc2cn([C@H]3O[C@@H](C)[C@@H](O)[C@@H](O)[C@@H]3O)nn2)c1`, in series [1], the Activity is recorded as -2%.

For `CC[C@H](C)C[C@H](C)CCCCCCCCC(=O)N[C@H]1C[C@@H](O)[C@@H](NCCN)NC(=O)[C@@H]2[C@@H](O)CCN2C(=O)[C@H]([C@H](O)CCN)NC(=O)[C@H]([C@H](O)[C@@H](O)c2ccc(O)cc2)NC(=O)[C@@H]2C[C@@H](O)CN2C(=O)[C@H]([C@@H](C)O)NC1=O` [CASPOFUNGIN], the “growth inhibition (GI)” value in series [2] is on record as “Non-Toxic”.

As to `CCC(=O)Nc1cc(C(=O)NCc2cn([C@H]3O[C@@H](C)[C@@H](O)[C@@H](O)[C@@H]3O)nn2)cc(C(=O)NCc2cn([C@H]3O[C@@H](C)[C@@H](O)[C@@H](O)[C@@H]3O)nn2)c1`, in series [1], the Activity was -8%. Also, in series [2], the “growth inhibition (GI)” value is reported as “Non-Toxic”. Regarding `CCC(=O)Nc1cc(C(=O)N[C@@H]2O[C@H](CO)[C@H](O)[C@H](O)[C@H]2O)cc(C(=O)N[C@@H]2O[C@H](CO)[C@H](O)[C@H](O)[C@H]2O)c1`, in series [1], the Activity is given as -26%. On to `CCC(=O)Nc1cc(C(=O)NCc2cn([C@@H]3O[C@H](CO)[C@H](O)[C@H](O)[C@H]3O)nn2)cc(C(=O)NCc2cn([C@@H]3O[C@H](CO)[C@H](O)[C@H](O)[C@H]3O)nn2)c1`, for which the inhibition entry in series [3] is “Active”. Moreover, the inhibition at 100 µg/mL in series [4] worked out at 65%; in series [5] it was 56%; in series [6], 31%. Further, the Activity in series [1] is -80%. Besides, the “growth inhibition (GI)” value in series [2] is on record as “Non-Toxic”. For the molecule `O=C(NCc1cn(CCO[C@@H]2O[C@H](CO)[C@H](O)[C@H](O)[C@H]2O)nn1)c1cc(C(=O)NCc2cn(CCO[C@@H]3O[C@H](CO)[C@H](O)[C@H](O)[C@H]3O)nn2)cc(C(=O)NCc2cn(CCO[C@@H]3O[C@H](CO)[C@H](O)[C@H](O)[C@H]3O)nn2)c1`, the Activity in series [1] is given as -42%. The “growth inhibition (GI)” value in series [2] is given as “Non-Toxic”. Consider `CCC(=O)Nc1cc(C(=O)NCc2cn([C@@H]3O[C@H](CO)[C@H](O[C@@H]4O[C@H](CO)[C@H](O)[C@H](O)[C@H]4O)[C@H](O)[C@H]3O)nn2)cc(C(=O)NCc2cn([C@@H]3O[C@H](CO)[C@H](O[C@@H]4O[C@H](CO)[C@H](O)[C@H](O)[C@H]4O)[C@H](O)[C@H]3O)nn2)c1`, for which the Activity in series [1] was 6.5%. The same measure, in the same setting: the same measure for `CCC(=O)Nc1cccc(C(=O)NCc2cn(CCO[C@@H]3O[C@H](CO)[C@H](O)[C@H](O)[C@H]3O)nn2)c1`: -7.5%; for `CCC(=O)Nc1cc(C(=O)NCc2cn([C@@H]3O[C@H](CO)[C@H](O)[C@H](O)[C@H]3O)nn2)cc(C(=O)NCc2cn([C@@H]3O[C@H](CO)[C@@H](O)[C@H](O)[C@@H]3O)nn2)c1`: -24%. Take `O=C(NCc1cn([C@@H]2O[C@H](CO)[C@H](O)[C@H](O)[C@H]2O)nn1)c1cc(NC(=S)Nc2ccc3c(c2)C(=O)OC32c3ccc(O)cc3Oc3cc(O)ccc32)cc(C(=O)NCc2cn([C@@H]3O[C@H](CO)[C@H](O)[C@H](O)[C@H]3O)nn2)c1`: in series [7], the Drug uptake entry is “Active”. As for `CCC(=O)Nc1cc(C(=O)NCc2cn([C@H]3O[C@H](CO)[C@@H](O)[C@H](O)[C@@H]3O)nn2)cc(C(=O)NCc2cn([C@H]3O[C@H](CO)[C@@H](O)[C@H](O)[C@@H]3O)nn2)c1`, the Activity in series [1] came to 3%.

`O=C(NCc1cn([C@@H]2O[C@H](CO)[C@H](O)[C@H](O)[C@H]2O)nn1)c1cc(C(=O)NCc2cn([C@@H]3O[C@H](CO)[C@H](O)[C@H](O)[C@H]3O)nn2)cc(C(=O)NCc2cn([C@@H]3O[C@H](CO)[C@H](O)[C@H](O)[C@H]3O)nn2)c1`: the Activity in series [1] was -45%. In addition, in series [2], the “growth inhibition (GI)” value is reported as “Non-Toxic”. Taken in the same sequence, the figures for `C[C@@H]1O[C@H](n2cc(CNC(=O)c3cc(C(=O)NCc4cn([C@H]5O[C@@H](C)[C@@H](O)[C@@H](O)[C@@H]5O)nn4)cc(C(=O)NCc4cn([C@H]5O[C@@H](C)[C@@H](O)[C@@H](O)[C@@H]5O)nn4)c3)nn2)[C@@H](O)[C@H](O)[C@@H]1O` were -30% and “Non-Toxic”.

A word on the inhibition: it is the relative decrease from the control value, in per cent.
